The results in this text go back to ChEMBL document CHEMBL1154089, “Novel N-(3-carboxyl-9-benzyl-beta-carboline-1-yl)ethylamino acids: synthesis, anti-tumor evaluation, intercalating determination, 3D QSAR analysis and docking investigation” (Eur J Med Chem, 2009).

The source made the active and inactive calls. The rule behind the calls is not given here.

For data set [1], the system named is Mus musculus. The data set is described as follows: Toxicity in ICR mouse assessed as liver necropsy at > 500 mg/kg, ip after 7 days. Also noted: dose 500 mg/kg, route intraperitoneal. The settings on record: in vivo, 168 h. Format: organism-based. The essentials:
(§1)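 Mice fasted overnight with free access to water, then given a single i.p. injection of 150, 300 or 500 mg/kg in 0.2 ml of 0.9% saline. Groups of 12 (six male, six female). Animals were watched continuously for up to 7 days for abnormal behaviour (tremor, twitch, jumping, tetanus, supination) or death. They were sacrificed on day 7, and heart, liver and kidneys were checked macroscopically. LD50 was estimated graphically.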

The subject of data set [2] is Mus musculus. Description: Toxicity in ICR mouse assessed as supination at > 500 mg/kg, ip after 7 days. As to conditions: in vivo, 168 h. Also noted: dose 500 mg/kg, route intraperitoneal. Format: organism-based. The essentials: as §1
The subject of a further data set is HeLa. Description: Cytotoxicity against human HeLa cells after 48 hrs by MTT assay. Format: functional, cell-based. The essentials: (§2)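 Cells grown in DMEM or RPMI-1640 with 10% FBS plus penicillin/streptomycin. Seeded at 5 × 10^4 cells/ml and given 4 h at 37 °C in 5% CO2 before the medium was replaced with compound (0.1–400 µM, DMSO vehicle; vehicle control 1% DMSO). After 48 h, MTT added (final 0.5 mg/ml) for 4 h. Formazan dissolved in DMSO and read at 570 nm. IC50 is the concentration giving 50% growth inhibition.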
In general terms: Tetrazolium assays rely on reduction of a dye to a coloured formazan, in cell work by metabolically active cells.

For a further data set, the system named is HepG2. Description: Cytotoxicity against human HepG2 cells after 48 hrs by MTT assay. Format: functional, cell-based. The settings on record: HepG2, 48 h. In a few lines: as §2
Data set [3] concerns CCRF S-180. Description: Antitumor activity against mouse S180 cells xenografted in ICR mouse assessed as inhibition of tumor growth at 89 umol/kg, ip administered 24 hrs after tumor implantation once daily for 7 consecutive days measured after 24 hrs last post dose. Format: functional. As to conditions: CCRF S-180, ip. The essentials:
(§3)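 S180 solid tumors in male ICR mice (10–12 weeks), 1 × 10^7 cells s.c. at the right armpit. Mice randomized at 24 h, n = 12 per group, and dosed i.p. daily in 0.2 ml 0.9% saline for 7 days. Tumors weighed 24 h after the final dose. Inhibition (%) = [(A − B)/A] × 100, where A is the mean tumor weight of saline controls and B is the mean of the treated group.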

The test system of data set [4] is Mus musculus. Description: Toxicity in ICR mouse assessed as kidneys necropsy at > 500 mg/kg, ip after 7 days. As to conditions: in vivo, 168 h. More on the design: dose 500 mg/kg, route intraperitoneal. Format: organism-based, Kidney. The essentials: as §1
Data set [5] deals with CCRF S-180. The data set is described as follows: Antitumor activity against mouse S180 cells xenografted in ICR mouse assessed as inhibition of tumor growth at 0.0089 umol/kg, ip administered 24 hrs after tumor implantation once daily for 7 consecutive days measured after 24 hrs last post dose. Format: functional. As to conditions: CCRF S-180, ip. The essentials: as §3
Data set [6] has as its system CCRF S-180. The data set is described as follows: Antitumor activity against mouse S180 cells xenografted in ICR mouse assessed as inhibition of tumor growth at > 89 umol/kg, ip administered 24 hrs after tumor implantation once daily for 7 consecutive days measured after 24 hrs last post dose. Format: functional, organism-based.
The subject of data set [7] is Mus musculus. Description: Toxicity in mouse S180 cells xenografted in ICR mouse assessed as spleen index at 89 umol/kg, ip administered 24 hrs after tumor implantation once daily for 7 consecutive days measured after 24 hrs last post dose. Format: organism-based, CCRF S-180. The settings on record: in vivo. In a few lines: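 S180-bearing male ICR mice (n = 12) received 89 µmol/kg i.p. daily in 0.2 ml saline for 7 days. Killed under ether 24 h after the last dose; spleens excised and weighed. Spleen index given as mean ± SD, […] body weight.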

The test system of data set [8] is CCRF S-180. Description: Antitumor activity against mouse S180 cells xenografted in ICR mouse assessed as decrease in tumor weight at 89 umol/kg, ip administered 24 hrs after tumor implantation once daily for 7 consecutive days measured after 24 hrs last post dose. Format: functional. The essentials: (§4)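 Male ICR mice, 10–12 weeks old. Solid tumors from 1 × 10^7 viable S180 ascites cells in 0.2 ml 0.9% saline, injected s.c. at the right armpit. Random allocation at 24 h, 12 per group. Dosed i.p. daily in 0.2 ml 0.9% saline for 7 days. Saline-only negative control; cytarabine 89 µmol/kg positive control. Tumors excised and weighed 24 h after the last dose. ANOVA used for statistics.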

A further data set has as its system HL-60. The data set is described as follows: Cytotoxicity against human HL60 cells after 48 hrs by MTT assay. Format: functional, cell-based. The settings on record: HL-60, 48 h. The essentials:
as §2

Data set [9] has as its system Mus musculus. The data set is described as follows: Toxicity in ICR mouse assessed as twitch at > 500 mg/kg, ip after 7 days. Format: organism-based. Also noted: dose 500 mg/kg, route intraperitoneal. As to conditions: in vivo, 168 h. In a few lines:
as §1

Data set [10] deals with CCRF S-180. Description: Antitumor activity against mouse S180 cells xenografted in ICR mouse assessed as decrease in tumor weight at 0.0089 umol/kg, ip administered 24 hrs after tumor implantation once daily for 7 consecutive days measured after 24 hrs last post dose. Format: functional. In a few lines:
as §4

Data set [11] relates to Mus musculus. Description: Toxicity in ICR mouse assessed as tremor at > 500 mg/kg, ip after 7 days. More on the design: dose 500 mg/kg, route intraperitoneal. Format: organism-based. The settings on record: in vivo, 168 h. In a few lines:
as §1

A short description of data set [12]: Cytotoxicity against human MES-SA cells after 48 hrs by MTT assay. Format: functional, cell-based. In a few lines:
as §2

For data set [13], the system named is Mus musculus. Description: Toxicity in mouse S180 cells xenografted in ICR mouse assessed as increase in body weight at 89 umol/kg, ip administered 24 hrs after tumor implantation once daily for 7 consecutive days measured after 24 hrs last post dose. Format: organism-based, CCRF S-180. As to conditions: in vivo. The essentials: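 S180-bearing male ICR mice, n = 12 per group, given 89 µmol/kg i.p. daily in 0.2 ml 0.9% saline for 7 days, starting 24 h after s.c. implantation. Animals weighed daily. Result expressed as body-weight increase from the start of treatment, in g, mean ± SD.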

A short description of data set [14]: Cytotoxicity against human H1299 cells after 48 hrs by MTT assay. The settings on record: NCI-H1299, 48 h. Format: functional, cell-based. In a few lines: as §2
Data set [15] relates to CCRF S-180. Description: Antitumor activity against mouse S180 cells xenografted in ICR mouse assessed as decrease in tumor weight at 0.89 umol/kg, ip administered 24 hrs after tumor implantation once daily for 7 consecutive days measured after 24 hrs last post dose. Format: functional. In a few lines: as §4
In data set [16] the test system is CCRF S-180. The data set is described as follows: Antitumor activity against mouse S180 cells xenografted in ICR mouse assessed as inhibition of tumor growth at 0.89 umol/kg, ip administered 24 hrs after tumor implantation once daily for 7 consecutive days measured after 24 hrs last post dose. Format: functional. As to conditions: CCRF S-180, ip. The essentials: as §3

In data set [17] the test system is Mus musculus. The data set is described as follows: Toxicity in ICR mouse assessed as jumping at > 500 mg/kg, ip after 7 days. The settings on record: in vivo, 168 h. Format: organism-based. More on the design: dose 500 mg/kg, route intraperitoneal. In a few lines: as §1
Data set [18] has as its system Mus musculus. Description: Toxicity in ICR mouse assessed as death at > 500 mg/kg, ip after 7 days. The settings on record: in vivo, 168 h. Format: organism-based. More on the design: dose 500 mg/kg, route intraperitoneal. The essentials:
as §1

Data set [19] concerns Mus musculus. Description: Toxicity in ICR mouse assessed as heart necropsy at > 500 mg/kg, ip after 7 days. Format: organism-based. More on the design: dose 500 mg/kg, route intraperitoneal. As to conditions: in vivo, 168 h. In a few lines:
as §1

Data set [20] concerns Mus musculus. The data set is described as follows: Toxicity in ICR mouse assessed as tetanus at > 500 mg/kg, ip after 7 days. Format: organism-based. Also noted: dose 500 mg/kg, route intraperitoneal. As to conditions: in vivo, 168 h. The essentials: as §1

In the case of `C[C@H](NCCc1nc(C(=O)O)cc2c3ccccc3n(Cc3ccccc3)c12)C(=O)O`, the Activity result in the data set on Mus musculus [1] is “Non-toxic”; in the data set with Mus musculus [2] it was “Non-toxic”; in the data set with Mus musculus [4] it was “Non-toxic”; in the data set on Mus musculus [7] it was 13.3 mg/g; in the data set on CCRF S-180 [8], 0.74 g; in the data set with Mus musculus [9], “Non-toxic”. Also, the Activity in the data set with CCRF S-180 [10] is recorded as 1.64 g; in the data set with Mus musculus [11] it was “Non-toxic”; in the data set with Mus musculus [13], 12.92 g; with CCRF S-180 [15] it was 1.22 g; in the data set on Mus musculus [17] it was “Non-toxic”; in the data set with Mus musculus [18] it was “Non-toxic”. For the same compound, the Activity entry with Mus musculus [19] and in the data set on Mus musculus [20] was “Non-toxic” throughout. Further, the IC50 amounted to 122 µM in the data set with HeLa; 242 µM with HepG2; 28.1 µM in the data set with HL-60; 120 µM in data set [12]; 81.8 µM in data set [14]. The inhibition in vivo at 89 µmol/kg in the data set with CCRF S-180 [3] was found to be 55.2%. In addition, the inhibition in vivo at 0.0089 µmol/kg with CCRF S-180 [5] is 1.5%. Moreover, the result in the data set with CCRF S-180 [6] was Active. For the same compound, the inhibition in vivo at 0.89 µmol/kg with CCRF S-180 [16] was 25.6%.
Regarding `O=C(O)C[C@H](NCCc1nc(C(=O)O)cc2c3ccccc3n(Cc3ccccc3)c12)C(=O)O`, the Activity entry in the data set with Mus musculus [1] was “Non-toxic”; with Mus musculus [2], “Non-toxic”; with Mus musculus [4], “Non-toxic”; in the data set on Mus musculus [7], 13 mg/g; in the data set on CCRF S-180 [8], 1.08 g; with Mus musculus [9] it was “Non-toxic”. Also, the Activity result was “Non-toxic” with Mus musculus [11]; 10.11 g with Mus musculus [13]; “Non-toxic” with Mus musculus [17]; “Non-toxic” in the data set with Mus musculus [18]; “Non-toxic” in the data set on Mus musculus [19]; “Non-toxic” in the data set with Mus musculus [20]. The half-maximal inhibitory concentration (IC50) with HeLa stood at 99.3 µM; in the data set on HepG2, 114 µM; in the data set on HL-60, 43.2 µM; in [12] it was 13 µM; in data set [14], 69 µM. For the same compound, the inhibition in vivo at 89 µmol/kg in the data set with CCRF S-180 [3] was found to be 34.7%.
Turning to `O=C(O)c1cc2c3ccccc3n(Cc3ccccc3)c2c(CCN[C@@H](Cc2ccc(O)cc2)C(=O)O)n1`, the Activity entry in the data set with Mus musculus [1] is “Non-toxic”; with Mus musculus [2], “Non-toxic”; in the data set with Mus musculus [4], “Non-toxic”; in the data set on Mus musculus [7] it was 13.6 mg/g; in the data set on CCRF S-180 [8], 0.85 g; with Mus musculus [9], “Non-toxic”. Also, the Activity result in the data set on Mus musculus [11] was “Non-toxic”; in the data set on Mus musculus [13], 13.62 g; in the data set on Mus musculus [17] it was “Non-toxic”; in the data set with Mus musculus [18], “Non-toxic”; with Mus musculus [19] it was “Non-toxic”; in the data set with Mus musculus [20] it was “Non-toxic”. Also, the IC50 was determined as 209 µM in the data set on HeLa; 127 µM with HepG2; 24 µM in the data set on HL-60; 59.3 µM in [12]; 72.5 µM in data set [14]. Moreover, in the data set with CCRF S-180 [3], the inhibition in vivo at 89 µmol/kg amounted to 48.6%.
In the case of `N=C(N)NCCC[C@H](NCCc1nc(C(=O)O)cc2c3ccccc3n(Cc3ccccc3)c12)C(=O)O`, the Activity result with Mus musculus [1] is “Non-toxic”; in the data set on Mus musculus [2], “Non-toxic”; in the data set with Mus musculus [4], “Non-toxic”; in the data set on Mus musculus [7], 12.7 mg/g; in the data set with CCRF S-180 [8], 1.03 g; in the data set with Mus musculus [9], “Non-toxic”. Also, the Activity entry in the data set on Mus musculus [11] is “Non-toxic”; with Mus musculus [13], 11.19 g; with Mus musculus [17], “Non-toxic”; in the data set on Mus musculus [18], “Non-toxic”; in the data set with Mus musculus [19] it was “Non-toxic”; in the data set on Mus musculus [20] it was “Non-toxic”. Besides, the IC50 with HeLa worked out at 259 µM; in the data set with HepG2 it was 161 µM; in the data set on HL-60, 40.9 µM; in [12], 68.2 µM; in data set [14] it was 86.4 µM. For the same compound, the inhibition in vivo at 89 µmol/kg with CCRF S-180 [3] was found to be 37.7%.

One may read the IC50 as the point on the concentration scale where inhibition reaches its midpoint. Read a low IC50 as inhibition by little substance. The term inhibition in vivo denotes the percentage by which the read-out fell short of the control.
